Experimental data: ChEMBL document CHEMBL3286203, “Reactive oxygen species (ROS) inducible DNA cross-linking agents and their effect on cancer cells and normal lymphocytes” (J Med Chem, 2014)
Calls of active or inactive are those of the source. The calls are words filed in the database; no cut-off is given here.

Experiments:
CLL = experiment: Induction of ROS generation in human CLL cells at 10 uM after 24 hrs by DCDFA assay in presence of NAC; format: functional, cell-based
Method in brief: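 Primary CLL cells given compound (10 μM) with or without N-acetyl cysteine ([…]) for 24 h. Global ROS measured by DCFDA staining and flow histograms; n = 8 patient samples.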

[1] = 1-Octanol-PBS partition coefficient, log P of the compound; format: physicochemical

In the case of `CC1(C)OB(c2ccc(N(CCCl)CCBr)cc2)OC1(C)C`, the Activity (CLL) is reported as “inactive”.

With `CC1(C)OB(c2ccc(N(CCCl)CCCl)cc2)OC1(C)C` the logP [1] was 2.8.
